Screening results deposited in PubChem by several laboratories.
This is one part of a sample in which hits are shown more often than they occur.
Lmaj promast: Leishmania major promastigote growth inhibition | inhibition, % at 10 µM | 200,000 compounds, 9% hits | Leishmania major promastigotes, resazurin fluorescence viability | AID 1063; in the data active = inhibition above about 50%;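 note: promastigotes grown with compound for 44 hours at 28 °C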
Mdm2 ligase inh: inhibitors of human Mdm2 E3 ubiquitin ligase. Q00987. cell-based MDM2 ubiquitination luciferase reporter, 2 h; 0 = plate control, 100 = twice control, blank-subtracted. signal enhancement, % at 5 µM. 210,000 compounds, 0.11% hits. AID 1230;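 active = signal enhancement of 30% or more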;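 note: luminescence tracks abundance of the self-degrading MDM2-luciferase fusion protein; higher signal means inhibition of MDM2 E3 ligase activity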
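Test system: mammalian cells stably expressing self-ubiquitinating, self-degrading MDM2 E3–luciferase fusion; Amount: 2000 cells in each well; Medium: DMEM; Schedule: 4 h settle plus 2 h compound, 37 °C; Technique: SteadyLite luciferase luminescence after 15 min room-temperature reagent incubation; Benchmarks: plate control and blank wells.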
S1P4 antagonist: antagonists of human S1P4 receptor | O95977 | S1P4-expressing cells, antagonist mode, reporter read-out | inhibition, % at 4.98 µM | 220,000 compounds, 0.26% hits; in the data active = inhibition above about 29%
S1P3 antagonist: S1P3 (human) receptor antagonism | 170,000 compounds, 0.27% hits | inhibition, % at 4.98 µM | CHO S1P3 NFAT-BLA reporter, FRET fluorescence, antagonist mode;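 active = inhibition above the plate cutoff, the mean inhibition of test wells on that plate plus 3 SD, cut at about 28% in these data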;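 note: cells challenged with S1P at its EC80 of 0.8 µM; blue over green emission ratio from cleaved BLA substrate after 4 h stimulation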
Target sequence (Q99500 whole entry, looked up): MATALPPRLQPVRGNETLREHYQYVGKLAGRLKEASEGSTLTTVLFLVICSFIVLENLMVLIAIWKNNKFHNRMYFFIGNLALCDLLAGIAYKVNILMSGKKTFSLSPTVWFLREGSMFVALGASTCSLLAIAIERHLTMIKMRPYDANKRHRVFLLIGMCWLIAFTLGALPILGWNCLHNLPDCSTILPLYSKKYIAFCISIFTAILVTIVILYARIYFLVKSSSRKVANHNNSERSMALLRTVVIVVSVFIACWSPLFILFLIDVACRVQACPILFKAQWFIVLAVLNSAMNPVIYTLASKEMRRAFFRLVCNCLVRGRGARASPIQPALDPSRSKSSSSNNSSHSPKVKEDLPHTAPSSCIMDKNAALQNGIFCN
S1P4 ag: human S1P4 receptor agonism. O95977. S1P4-expressing cell line, agonist reporter assay. activation, % at 4.98 µM. 220,000 compounds, 0.35% hits. AID 1509; in the data active = activation above about 11%
Lmaj promast 1uM: inhibitors of Leishmania major promastigote growth, repeat at 1 uM | inhibition, % at 1 µM | AID 1258 | L. major promastigote growth, resazurin fluorescence, 48 h | 1,100 compounds, 13% hits | shares compounds with Lmaj promast;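 active = inhibition above about 50% in both repeat tests, limit read from the data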
A number is an active result; – = inactive; · = no result given.

SMILES	Lmaj promast	Mdm2 ligase inh	S1P4 antagonist	S1P3 antagonist	S1P4 ag	Lmaj promast 1uM
CCOc1ccc(C(C)=O)cc1CN1C(=O)NC(C)(C2CC2)C1=O (configuration not stated)	–	–	–	–	–	·
O=C(COC(=O)[C@H](Cc1ccccc1)N1C(=O)c2ccccc2C1=O)Nc1ccc2c(c1)OCO2	99	–	–	·	–	–
CCOC(=O)C1=C(C)NC(C)=C(C(=O)OCC)C1c1cccs1	–	–	–	–	–	·
Cc1csc(/N=C/c2ccc([N+](=O)[O-])cc2)n1	52	–	–	–	–	–
CCSc1nc2sc3c(c2c(=O)[nH]1)CCCC3	–	–	–	·	–	·
CCOC(=O)C(=Cc1cc(=O)c(OC)co1)C(=O)OCC	100	–	–	–	–	101
CCn1c(=N)n(CC(=O)c2cccc([N+](=O)[O-])c2)c2ccccc21	–	–	–	–	–	·
COc1ccc2nc(-c3ccccc3)[nH]c2c1	69	–	–	–	–	–
CC1(C)OC(=O)N(c2ccccc2)C12C=Cc1c(ccc3ccccc13)O2 (configuration not stated)	83	·	–	·	–	–
CN(Cc1ccccc1)C(=O)CC(c1ccccc1)c1cc(Cl)ccc1O (configuration not stated)	81	–	–	·	–	–
O=C(C[n+]1ccc(-c2nnc3n2CCC3)cc1)c1ccc(Cl)cc1	–	·	–	–	–	·
CN(Cc1ccccc1NS(=O)(=O)c1ccc2ccccc2c1)C1CCCCC1	–	–	–	–	–	·
Cc1ccccc1C(=O)NC1CCN(C(=O)N(c2ccccc2)c2ccccc2)CC1	–	–	–	·	–	·
CCCCCn1c(=N)n(CC(O)COc2ccccc2OC)c2ccccc21 (configuration not stated)	83.3	–	–	–	–	–
COc1cc(S(=O)(=O)N(Cc2ccccc2)CC2CCCO2)ccc1-n1cnnn1 (configuration not stated)	–	–	–	–	–	·
Cn1c(=O)[nH]c(=O)c2c1nc(N1CCCCC1)n2CCSc1nc2ccccc2o1	–	–	–	–	–	·
CCOC(=O)N1CCN(CC(O)COc2ccccc2C(C)(C)C)CC1 (configuration not stated)	–	–	–	–	–	·
Cc1ccccc1C(=O)N/N=C/c1ccccn1	–	–	–	–	–	·
O=C(COC(=O)c1ccc(CO)cc1)NCc1cccs1	–	–	–	–	–	·
Cc1nn(C(C)(C)C)c(OC(=O)C2CCCC2)c1S(=O)(=O)c1ccccc1	61.6	–	–	–	–	–
COc1cc(NC(=S)NCc2cccnc2)cc(OC)c1OC	–	–	–	–	–	·
O=C(O)c1cccnc1Sc1ccccc1	56	–	–	–	–	–
CCc1ccc2oc(-c3ccc(OC)cc3)cc(=Nc3c(C)n(C)n(-c4ccccc4)c3=O)c2c1	90.3	–	–	–	–	–
COc1ccc(-c2cn3cccnc3n2)cc1NS(=O)(=O)c1ccccc1	–	–	–	–	–	·
O=C(NCc1ccccn1)NC12CC3CC(CC(C3)C1)C2	–	–	–	–	–	·
SMILES	Lmaj promast	Mdm2 ligase inh	S1P4 antagonist	S1P3 antagonist	S1P4 ag	Lmaj promast 1uM
CCN1C(=O)/C(=C2/Sc3ccc(OC)cc3N2C)SC1=Nc1ccc(C(C)=O)cc1	–	·	–	·	–	·
O=C(C1CCN(Cc2nc(Cc3cccc(F)c3)no2)CC1)N1CCOCC1	–	–	–	–	–	·
N#C/C(=C\c1ccc(OC(=O)c2cccs2)cc1)c1nc2ccccc2[nH]1	–	–	–	–	–	·
COc1ccc(-c2cc(-c3cccs3)c(C#N)c(SCC(=O)NCc3ccccc3)n2)cc1	–	–	–	·	–	·
Cc1[nH]c2ccccc2c1C(=O)CSc1n[nH]c(N)n1	–	–	–	–	–	·
Cc1ncc([N+](=O)[O-])n1CCOC(=O)c1cc(Cl)cc(Cl)c1N	60	–	–	–	–	–
O=C(NCCSc1ccc(Cl)cc1)c1ccc(CN2CCOCC2)cc1	–	–	–	–	–	·
O=C(NCc1ccccc1)NC(O)C(Cl)(Cl)Cl (configuration not stated)	–	–	–	–	–	·
Cc1cc(C)c2c(CC(=O)N(CCC#N)Cc3cccnc3)coc2c1	81	–	–	–	–	–
CSC(=S)NCc1cccnc1	81	–	–	–	–	–
Cc1sc(NC(=O)CN(C)C2CCCCC2)nc1-c1ccc2c(c1)CCN2S(=O)(=O)c1ccccc1	–	–	–	·	–	·
CC(Oc1ccc(Cl)cc1)c1ccc(C#N)c(=O)[nH]1 (configuration not stated)	–	–	–	–	–	·
CCOC(=O)CNC(=O)N1CCCC(CCC(=O)NCc2ccc(F)c(F)c2)C1 (configuration not stated)	–	–	–	–	–	·
CCCNCC1C(Oc2ccc(Cl)cc2)C(=O)N1c1ccccc1C (configuration not stated)	91.0	–	–	–	–	–
NC(C(=O)O)C1CC(Cl)=NO1 (configuration not stated)	100	·	–	–	–	94
COc1cccc(-c2csc(NC3OC(=O)c4c3ccc(OC)c4OC)n2)c1 (configuration not stated)	·	–	–	–	–	·
COCC(C)n1c(C)cc(C(=O)COC(=O)C2=NN(c3ccccc3)C(=O)CC2)c1C (configuration not stated)	–	–	–	–	–	·
CC1=Nn2c(nnc2-c2ccc(F)cc2)SC1	–	–	–	–	–	·
N#CC1=C(Nc2ccccc2)SC=C(c2ccc(Cl)c(Cl)c2)N=C1N1CCOCC1	100	–	–	·	–	–
O=C(Nc1ccccc1)c1cc2ccccc2o1	–	–	–	·	–	·
CC1C(=O)C(C)(C)C(=O)OC1c1ccccc1 (configuration not stated)	·	–	–	–	–	·
CCN(CC)CCCOc1nc(C)nc2c1oc1ccccc12	75	–	–	–	–	–
CCOc1ccccc1NC(=O)N1CCCC(c2nc(-c3ccc(C)o3)no2)C1 (configuration not stated)	–	–	–	–	–	·
CCN(CC)c1ccc(NC(=O)CN2CCN(S(=O)(=O)c3cc(Cl)ccc3OC)CC2)cc1	54.2	–	–	·	–	65.7
Cc1nc2ccccc2cc1C(=O)N/N=C/c1ccco1	70.0	–	–	–	–	–
COc1ccc(/C=N/NC(=O)c2cccc([N+](=O)[O-])c2)cc1OS(=O)(=O)c1ccc(C)cc1	87	–	–	·	–	–
COc1ccccc1NC(=O)CN1CCC(C(=O)c2ccc(F)cc2)CC1	70.7	–	–	·	–	–
Clc1ccc(CN2C3=NCCCN3c3ccccc32)cc1	100	–	–	–	–	–
